The record followed here is ChEMBL document CHEMBL4680371, “Design and Structure-Activity Relationship of a Potent Furin Inhibitor Derived from Influenza Hemagglutinin” (ACS Med Chem Lett, 2021).

The target of data set [1] is Furin (Homo sapiens, UniProt P09958). Kind of data set: Inhibition of recombinant soluble human furin using pyroGlu-Arg-Thr-Lys-Arg-methyl-coumaryl-7-amide as substrate measured after 1 hr. A digest of the protocol: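 Soluble human recombinant furin was tested in a competitive kinetic assay. Ki is reported as the mean ± SD of at least two independent experiments.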
Sequence of Furin (P09958 whole entry): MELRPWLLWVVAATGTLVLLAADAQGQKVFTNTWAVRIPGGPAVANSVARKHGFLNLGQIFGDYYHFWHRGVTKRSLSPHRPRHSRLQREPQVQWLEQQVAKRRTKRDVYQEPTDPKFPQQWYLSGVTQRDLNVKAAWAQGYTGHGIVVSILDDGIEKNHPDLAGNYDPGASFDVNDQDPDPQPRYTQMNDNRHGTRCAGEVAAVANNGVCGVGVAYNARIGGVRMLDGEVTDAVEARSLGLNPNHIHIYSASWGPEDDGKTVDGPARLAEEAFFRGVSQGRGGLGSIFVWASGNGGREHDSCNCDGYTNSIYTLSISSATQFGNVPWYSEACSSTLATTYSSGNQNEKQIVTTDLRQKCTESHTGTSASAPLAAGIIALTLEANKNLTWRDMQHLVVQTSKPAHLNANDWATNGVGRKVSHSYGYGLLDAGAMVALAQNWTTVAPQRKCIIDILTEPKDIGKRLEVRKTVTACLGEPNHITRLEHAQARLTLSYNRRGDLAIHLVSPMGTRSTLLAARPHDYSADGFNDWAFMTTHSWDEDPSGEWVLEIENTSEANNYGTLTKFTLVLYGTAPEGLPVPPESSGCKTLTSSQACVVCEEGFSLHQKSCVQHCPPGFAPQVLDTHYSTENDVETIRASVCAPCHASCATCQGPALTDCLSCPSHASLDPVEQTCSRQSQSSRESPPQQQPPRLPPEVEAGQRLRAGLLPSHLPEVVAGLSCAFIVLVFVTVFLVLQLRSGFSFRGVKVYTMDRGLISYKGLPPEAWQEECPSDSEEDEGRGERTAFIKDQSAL

The nature of data set [2]: Half life in CD1 mouse plasma by LC-MS/MS analysis. Format: ADME, cell-free. Particulars: CD1, mouse. A digest of the protocol: (§1)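 Peptide incubated ex vivo in mouse plasma at 37 °C and sampled at several time points, using the ng/mL concentration range. Intact peptide quantified by high-resolution mass spectrometry and expressed as percentage remaining; t1/2 derived from the time course. Each time point run in triplicate; mean and mean ± SD reported.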

Data set [3] can be described thus: Stability of the compound in CD1 mouse plasma assessed as intact compound remaining measured after 2 mins by LC-MS/MS analysis. The format is ADME, cell-free. Particulars: read-out: Stabilty. A digest of the protocol: as §1

A word on the Ki: it is the equilibrium dissociation constant of an inhibitor or competing ligand from its target. For orientation: half-life means the time in which the quantity being followed falls by half. A low value points to fast loss. For the compound `CC[C@H](NC(=O)[C@H](CCCNC(=N)N)NC(=O)[C@H](C)NC(=O)[C@H]1CCCN1C(C)=O)C(=O)N[C@@H](CCCNC(=N)N)C(=O)N[C@@H](CCCCN)C(=O)N[C@@H](CCCCN)C(=O)N[C@@H](CCCNC(=N)N)C(=O)N[C@H](C(N)=O)[C@@H](C)O`, the Ki in data set [1] amounted to 11 nM. In data set [2], this compound came in with a half-life of 1.11 min. For the same compound, in data set [3], the remaining at 2 min was 25%.
